{"data": "Experimental data pooled from the literature", "note": "Protocols differ between the studies behind these lines."}
{"SMILES": "O=C(N[C@@H](Cc1ccccc1)C(=O)c1nc2ccccc2s1)[C@H](Cc1ccccc1)NC(=O)N1CCOCC1", "organism": "Trypanosoma cruzi", "assay": "parasite growth", "test system": "TULAHUEN", "setting": "intracellular, amastigote", "endpoint": "IC50", "value": "17.5 µM"}
{"SMILES": "CC1=NN(CNC(=O)c2ccccc2)C(=O)C1=NNn1c(-c2ccccc2)nc2ccccc2c1=O", "organism": "Monascus purpureus", "assay": "microbial growth, broth dilution", "endpoint": "MIC", "value": "104 µM"}
{"SMILES": "CCOC(=O)c1c(NC(=O)c2c(F)c(F)c(F)c(F)c2F)sc2c1CCN(CC)C2", "organism": "Mycobacterium tuberculosis", "assay": "microbial killing", "test system": "H37RV", "setting": "21 days", "endpoint": "MBC", "value": "< 5 µM"}
{"SMILES": "O=C1NN=C(N=Cc2ccc(O)c(O)c2)C1=NNn1c(-c2ccccc2)nc2ccccc2c1=O", "organism": "Monascus purpureus", "assay": "microbial growth, broth dilution", "endpoint": "MIC", "value": "53.5 µM"}
{"SMILES": "CC1(C)S[C@@H]2[C@H](NC(=O)[C@H](N)c3ccccc3)C(=O)N2[C@H]1C(=O)O", "organism": "Plesiomonas shigelloides", "assay": "microbial growth, agar dilution", "setting": "26.93 µM", "endpoint": "inhibition", "value": "100%"}
{"SMILES": "CCOC(=O)c1c(NC(=O)c2c(F)c(F)c(F)c(F)c2F)sc2c1CCCC2", "organism": "Mycobacterium tuberculosis", "assay": "microbial growth, resazurin", "test system": "H37RV", "endpoint": "IC50", "value": "13 µM"}
{"SMILES": "c1ccc(CNc2nc(-c3ccccn3)nc3ccccc23)cc1", "organism": "Trypanosoma cruzi", "assay": "parasite growth, imaging", "test system": "U2OS", "setting": "intracellular, amastigote", "endpoint": "IC50", "value": "1.4 µM"}
{"SMILES": "CCOC(=O)c1c(NC(=O)c2cc(C(F)(F)F)cc(C(F)(F)F)c2)sc2c1CCN(C(=O)OC(C)(C)C)C2", "organism": "Mycobacterium tuberculosis", "assay": "microbial growth, resazurin", "test system": "H37RV", "setting": "7 days", "endpoint": "MIC", "value": "> 100 µM"}
{"SMILES": "Cc1cc2nc(C(=O)N3CCOCC3)cc(-c3ccccc3Cl)c2c(C)c1-c1ccncc1", "organism": "Mycobacterium tuberculosis", "assay": "microbial growth", "test system": "H37RV", "endpoint": "MIC90", "value": "15 µM"}
{"SMILES": "COc1ccccc1-c1nc(N2CCC(c3ccccn3)C2)c2ccccc2n1 (centres unmarked)", "organism": "Trypanosoma cruzi", "assay": "parasite growth, imaging", "test system": "U2OS", "setting": "intracellular, amastigote", "endpoint": "IC50", "value": "0.91 µM"}
{"SMILES": "O=C1NN=C(N=Cc2ccccc2O)C1=NNn1c(-c2ccccc2)nc2ccccc2c1=O", "organism": "Monascus purpureus", "assay": "microbial growth, broth dilution", "endpoint": "MIC", "value": "111 µM"}
{"SMILES": "Cc1ccc2nc(-c3ccc(Cl)cc3)cn2c1", "organism": "Trypanosoma cruzi", "assay": "parasite growth", "test system": "TULAHUEN", "setting": "6 days, intracellular, amastigote", "endpoint": "EC90", "value": "> 5 µM"}
{"SMILES": "CC(C)(Nc1nc(-c2ccccn2)nc2ccccc12)c1ccccn1", "organism": "Trypanosoma cruzi", "assay": "parasite growth, imaging", "test system": "U2OS", "setting": "intracellular, amastigote", "endpoint": "IC50", "value": "1.4 µM"}
{"SMILES": "CCOC(=O)c1cc(-c2ccccc2)sc1NC(=O)c1c(F)c(F)c(F)c(F)c1F", "organism": "Mycobacterium tuberculosis", "assay": "microbial growth, resazurin", "test system": "H37RV", "endpoint": "MIC", "value": "> 200 µM"}
{"SMILES": "O=C(O)c1cn(C2CC2)c2cc(N3CCNCC3)c(F)cc2c1=O", "organism": "Monascus purpureus", "assay": "microbial growth, broth dilution", "endpoint": "MIC", "value": "6.25 µM"}
{"SMILES": "CC(C)(C)c1nc(N2CCCCC2)c2ccccc2n1", "organism": "Trypanosoma cruzi", "assay": "parasite growth, imaging", "test system": "U2OS", "setting": "intracellular, amastigote", "endpoint": "IC50", "value": "21.5 µM"}
{"SMILES": "CCOC(=O)c1c(NC(=O)c2ccccc2)sc2c1CCN(CC)C2", "organism": "Mycobacterium tuberculosis", "assay": "microbial growth, resazurin", "test system": "H37RV", "endpoint": "MIC", "value": "279 µM"}
{"SMILES": "c1ccc(C2CCN(c3nc(-c4ccn[nH]4)nc4ccccc34)C2)nc1 (centres unmarked)", "organism": "Trypanosoma cruzi", "assay": "parasite growth, imaging", "test system": "U2OS", "setting": "intracellular, amastigote", "endpoint": "IC50", "value": "14.3 µM"}
{"SMILES": "Cc1cc2nccc(-c3cccnc3)c2c(C)c1-c1ccc(CN2CCOCC2)cc1", "organism": "Mycobacterium tuberculosis", "assay": "microbial growth", "test system": "H37RV", "endpoint": "MIC90", "value": "5 µM"}
{"SMILES": "NC(=O)c1cccc(-c2nc(N3CCC(c4ccccn4)C3)c3ccccc3n2)c1 (centres unmarked)", "organism": "Trypanosoma cruzi", "assay": "parasite growth, imaging", "test system": "U2OS", "setting": "intracellular, amastigote", "endpoint": "IC50", "value": "9.33 µM"}
{"SMILES": "CCN1CCc2c(sc(N)c2C(=O)O)C1", "organism": "Mycobacterium tuberculosis", "assay": "microbial growth, resazurin", "test system": "H37RV", "endpoint": "MIC", "value": "> 400 µM"}
{"SMILES": "c1ccc(-c2nc(N3CCC(c4ccccn4)C3)c3ccccc3n2)nc1 (centres unmarked)", "organism": "Trypanosoma cruzi", "assay": "parasite growth, imaging", "test system": "U2OS", "setting": "intracellular, amastigote", "endpoint": "IC50", "value": "1.2 µM"}
{"SMILES": "CCOC(=O)c1c(NC(=O)c2ccccc2)sc2c1CCN(C(=O)OC(C)(C)C)C2", "organism": "Mycobacterium tuberculosis", "assay": "microbial growth, resazurin", "test system": "H37RV", "endpoint": "MIC", "value": "> 200 µM"}
